Laboratory results published in the EternaBench riboswitch data.

System: MS2 coat protein
Assay: apparent Kd, MS2 coat protein; higher = weaker binding; RNA-MaP array; FMN 200 µM where present
Outline: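 Designs were transcribed by stalled E. coli RNA polymerase on Illumina sequencing-chip clusters. They were titrated with SNAP-549-labelled MS2 coat protein from 0.7 or 1.5 nM, doubling to 3 µM, in 100 mM Tris-HCl pH 7.5, 80 mM KCl, 4 mM MgCl2, BSA, DTT, yeast tRNA and Tween-20, without and then with constant ligand. The apparent Kd is the median of filtered per-cluster fits after normalisation of green signal to red-channel RNA signal and control-cluster median Fmax.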

[1] = designed as: OFF switch for flavin mononucleotide, no ligand
[2] = ligand present: flavin mononucleotide, designed as: OFF switch for flavin mononucleotide
[3] = designed as: ON switch for flavin mononucleotide, no ligand
[4] = ligand present: flavin mononucleotide, designed as: ON switch for flavin mononucleotide

Sequence	apparent Kd [1] [nM]	apparent Kd [2] [nM]	apparent Kd [3] [nM]	apparent Kd [4] [nM]
CUUUCGUGAGGAUAUCAGUAGUAAAUAAAUAAAAUUACUACUGAGAAGGCACAUGAGGAUCACCCAUGUUCCUC	23.6	144		
AGAUGGUAUAUAGGAUAUCAUGUGCAAACAUGAGGAUCACCCAUGUAGAAACGUCAGUUUAAUAAUGAGAAGGAUAUACCAUCU			31.9	11.5
GGAUAGGACAGAGGAUAUACGUGCUAGAGUUACUAGCAAAAUUUCCUCACAUGAGGAUCACCCAUGUAGAAGGCUGUCCUAUCG	15.6	470		
CCGGAAACGGGUAGCUGUACAUGAGGAUCACCCAUGUGAUCAUAGGAUAUGGAUGGUAAUUCCAUCCAGAAGGAUGUCAGCUAC			216	715
GAAUACCUAGGAUAUACAUGAGGAUCACCCAUGUUAAUAUUUGCAUAUUCAUCCUCUGGUAGAAGGAGGAAACU	16.1	14.6		
AUACAUGAGGAUCACCCAUGUUACUGGGUCUAUAUAGAACGUAGAAGGAUGUAUUGAAGAAGAUCAUAGGAUAUACUUUAUAGU	49.9	38.9		
GGCGAAGAGGCUAACAUGAGGAUCACCCAUGUGGACUCAUGGUAGGAUAUGCUGUACAAAGUACAGCAGAAGGGCCGCUGAGCC			146	663
GUCAGCUCGUGAGGAUAUACAUGUGCUGGAUACAGCAUUAAAUAAUUCACAUGAGGAUCACCCAUGUAGAAGGCACGAGCUGAU	17.9	42.9		
UAUUGACAAGGAUAUUUGCGUAGUAACAUGAGGAUCACCCAUGUGAUACUAUGGAGCUCGAAAGAAGGUGUGCGAG	20.5	22.8		
UUGGACGUCGUAGGAUAUGUAGGAUAUUCCUACAUGAGGAUCACCCAUGUUGACAUGGAAGAAGGACAGAACGACGAUGUCCAU			172	6.07
UAUAUGUCAGGAUAUCGAUUGGAAUGGAAUUCGGUUCUGGUUGAGAAGGGACAUGAGGAUCACCCAUGUUUUUC	27.6	84.4		
CAUUAAUUCAUUAUAGUAAUUAUACAGGAUAUGUAACAUGAGGAUCACCCAUGUAUUCUUGGUUAACAGAAGGGUAUUACAAGU	16.5	28.4		
GGAUAGGACAGAGGAUAUACGUGCUAGAGAUACUAGCAAAAUUUCCUCACAUGAGGAUCACCCAUGUAGAAGGCUGUCCUACCG	17	484		
ACACAUGAGGAUCACCCAUGUAGUAAUAGCUUCCGGACCUCACAGGAUAUAUGCAAGUUCGUUGCGUAGAAGGGUGAACUCUAA			89	92.5
GCGAUUGCGUAGAAGGUACUAUAAAAUACACUGUAAGGAUAUACAAACAUGAGGAUCACCCAUGUAAAUGGAAUUUGCAAUCGC			7.8	6.43
UGUCGGAGCAGAGGAUAUUACAUGAGGAUCACCCAUGUAUGAACCAAAAGCUGGAAACAGCAAUGUAAGAAGGCUGCUCCGACA	11.8	123		
UCAUAUAUACAAGGAUAUCAAUUAUUUAUACAUCCUACAUGAGGAUCACCCAUGUUUUUAUAUUUUGAGAAGGUGUAAUGUCUU			21.1	27.5
UUUUGUUUACAAGGAUAUCAAUUAUUUAUACUUCCUACAUGAGGAUCACCCAUGUUUUUAUAUUUUGAGAAGGUGUAAUGUCGG			40.4	39
UUUCUCGUUGUGAGGAUAUCGUUUUUGUCUCGGAUCGAGAAGGCACAUGAGGAUCACCCAUGUUUGUUGUGGUU	85.1	103		
GGUUGGCGAGGAUAUACAUGAGGAUCACCCAUGUGGUCCUGUGGCUGGUCUUAACUUUGUAGAAGGCGCGGGUC	66	82.8		
UAUAAUUAGUAGAAGGACGGUGAGUAAGAGGUCGUAGGAUAUACAACUGACAUGAGGAUCACCCAUGUGUGUAUGUUGGGAAGG	11.1	9.9		
GGAUAGGACAGAGGAUAUACGUGCUAGAGAUACAAGCAAAAUUUCCUCACAUGAGGAUCACCCAUGUAGAAGGCUGUCCUAUCG	43.7	432		
CGCGAACAGGCUAACAUGAGGAUCACCCAUGUGGACUCAUGGUAGGAUAUCGGGAAGGAGGAAACCGAGAAGGGCCGGUGAGCA			218	38.9
GCAGGUUAAGUCAGGAUAUACCUAUGGAUACAUAGGUAGAAGGGACAUGAGGAUCACCCAUGUGACUCGCCUGC	26.9	95.8		
CAGUACAGAGGAUAUACAUGAGGAUCACCCAUGUGUUUCAGCUAGGAGACUAGCGAGUGUAGAAGGCUGUACUG	37.4	360		
UGUGCACUAGGAUAUGCGUAAGCUGAUACGUCAGCAGGUCUACAUGAGGAUCACCCAUGUAGAAGGAGUGUACU	17.1	16.9		
AAUAAUUAGUAAGGAUAUACUAGCGAUUAGCUUGUAGAAGGUACAGUCUUAUGUAUAACAUGUUAACAUGAGGAUCACCCAUGU			68.9	29.3
UCCAAAUCGUAGAAGGGUGACAUGAGGAUCACCCAUGUGCAGCGGCCGUGAACGGCCACGCUGCCACAGGAUAUACGAUGGAGU			48.4	74

Sequence	apparent Kd [1] [nM]	apparent Kd [2] [nM]	apparent Kd [3] [nM]	apparent Kd [4] [nM]
GCGACGAAAGUCGAACGAUGUAGCAGAAGGACAUGAGGAUCACCCAUGUCAGCUGUAACAGCCAUGUAGGAUAUGCUACAUCGU	4.18	5.27		
GCGUAACAUGAGGAUCACCCAUGUACCCGAGAAUUCGGGUGUAGAAGGGUGACCGGUCGUUUGGCACAGGAUAUACACGCUGUG			37.1	11.5
UUUGGGUGGCUGGAGGAUAUCCUUGUUGUUACAUGAGGAUCACCCAUGUGCCGCGCGGUUCGCGAGGAGAAGGCUGGCGGCCGUU			331	61.3
UGGUACUAGGGAGGAUAUGGGAAGAUACAUGAGGAUCACCCAUGUUUAAGAAUGCCGAGAGGCAACUAGAAGGCCCUAUUACCU			365	20.1
UGAACUAUGUAGAAGGCCCAUAUUUAUAUAUAGGGAGGAUAUACAUGAGGAUCACCCAUGUAUAGAGCAAGAGGACUUGUCAGU	6.34	7.07		
GCUUGUGUUGAGGAUAUGCGCCGGCUCGCUGGCGCAGAAGGCGGCACAUGAGGAUCACCCAUGUCAGUUCGCGC	19	157		
AGGAAGUAAAGAGACAUGAGGAUCACCCAUGUGACUGCAUCACAGGAUAUGUCGAGCGAAGCACAACAGAAGGGUGAUCAGGGC			65.2	120
UGAUACUAAGAGAAGGUUCAAACUACAUAUUGCAUACAUGAGGAUCACCCAUGUUGGUGAAUAAGAAAGGAUAUUUUACUAUAU	48.2	38.2		
AAGGAUAGAGGAUAUACGUAGAUACAGAUUCAUGUAGAACUACAUGAGGAUCACCCAUGUAGAAGGCUAUCCUA	28.8	299		
UGUUAUUAGACAGGAUAUUGAAUGUUAAGUAUUAACAUGAGGAUCACCCAUGUAUUUGAUUGGUACAAGAAGGGUCAUGUUCCU			431	649
UGUUCAUCAUCAGGAUAUUAACGUGGGCUACUUUAAGAAGGGAUAGUGGGAGAGGAUGUGAAACAUGAGGAUCACCCAUGUUGU			13.4	10.3
AAUUAGUGAGGAUAUUUUAACAGUGGCAGUAGCCAGUGCAUGAAGAAGGCACAUGAGGAUCACCCAUGUUAUAA	101	91.5		
GGUCCAAUAUGAGGAUAUAGCAUCUUAUUGAUGCUAGAAGGCGUGUCGGUAGACAUGAGGAUCACCCAUGUAUUACAAUGGACC			110	29.4
GGCCCGGGAGGAUAUACAUGAGGAUCACCCAUGUGCUUCGGCUUGAUCAAGUUGAAGUGUAGAAGGCCCGGGCC	14.2	21		
GCGACGAAAGUCGAACGAUGUAGCAGAAGGACAUGAGGAUCACCCAUGUCAGCUGUAACAGCCAUGUAGGAUAUGCUACAUCGA	4.26	5.11		
GUAGCAUAAUCAGGAUAUUCAGCGAAUAGAUAGACAUGAGGAUCACCCAUGUGGCGAAAGCCUCGGGAGAAGGGAUAAUGCUAC			168	54
UGGCGCAUGUGAGGAUAUAGUGGGUAGUAACUACUAGAAGGUACAUGAGGAUCACCCAUGUACUUGGGUUUGUCAGGAACUCCU	6.57	8.33		
UUGUUAUGUGUAGGAUAUGCAUAUUAUUAUUAUGCAGAAGGACAUGAGGAUCACCCAUGUGUAUUAUUAUUAUAUAUUAUAUAU	23.9	35.9		
CCGAUGCUUAUAAAACAUGAGGAUCACCCAUGUGAGACACAUGAGGAUAUGCAGGUCAAAGACUUGCAGAAGGCAUAGCGUCGG			644	61.8
GGUUGGCGAGGAUAUACAUGAGGAUCACCCAUGUGGUCCUAAAAUAAAAUAAACCUUUGUAGAAGGCGCGGGUC	268	428		
UUUACUUACGAAGGAUAUGGAUACAUGAGGAUCACCCAUGUAUGUAUGAUGAUCUAGUAGUUGGGCCAGAAGGUCGUGAUUAUU	16.9	21.8		
CCGGAAACGGGUAGCUGUACAUGAGGAUCACCCAUGUGAUCAGAGGAUAUGGAUCCUAAUUGGAUCCAGAAGGCUGUCAGCUAC			119	29.1
GAGUGCUUAGGAUAUACAUGAGGAUCACCCAUGUGCUUCAGCUAGGAGACUAGCAUUGGUAGAAGGAAGUACUC	14.5	48.6		
GGUCGUCACAUUAACAUGAGGAUCACCCAUGUAAAAUAACAUGAGGAUAUGCAUCCUAAUUGGAUGCAGAAGGCAUGGACGACC			7.86	6.02
UGUAUGGACAGAGGAUAUACGGAUAGGAUCUACUAUCUUUCUCAAAUAACAUGAGGAUCACCCAUGUAGAAGGCUGUCCAUACU	22.4	136		
GCAAUCGAGGGAGGAUAUUGUGAGAUGGUGACAUGAGGAUCACCCAUGUGACGAGAAGGCCCAGUGCGCCCGCUUAACUGCUGA	37.4	210		
UGACUGAUAUAGAAGGGUAUGUGGGAAUUACAUGAGGAUCACCCAUGUUUUAUAGGAUAUGUAUAUAGUUUUUAAUCAAGUUUA	48.2	36.8		
